Experimental data taken from ChEMBL document CHEMBL1240409, “Design, synthesis and evaluation of (E)-alpha-benzylthio chalcones as novel inhibitors of BCR-ABL kinase” (Bioorg Med Chem, 2010).

Assays:
K562 = test: Growth inhibition of human K562 cells expressing p210Bcr/Abl after 96 hrs by trypan blue exclusion assay; format: functional, cell-based; details: K562, 96 h
Procedure, shortened: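 K562 cells were kept in RPMI with 10% FBS and penicillin–streptomycin at 37 °C under 5% CO2. Cells were seeded at 1 × 10^5 cells/mL with a range of compound concentrations, using DMSO as the negative control. After 96 h, viability was counted by Trypan blue exclusion and expressed as percent of DMSO control to derive GI50.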

DU-145 = test: Growth inhibition of human DU145 cells after 96 hrs by trypan blue exclusion assay; format: functional; details: DU-145, 96 h

| SMILES | GI50 (K562) [µM] | GI50 (DU-145) [µM] |
| --- | --- | --- |
| Cc1ccc(CS/C(=C/c2ccccc2Br)C(=O)c2ccc(Cl)cc2)cc1 | 10 | 10 |
| Cc1ccsc1/C=C(/SCc1ccc(F)cc1)C(=O)c1ccc(Br)cc1 | > 100 | 50 |
| O=C(/C(=C\c1ccc[nH]1)SCc1ccc(Cl)cc1)c1ccc(Cl)cc1 | 10 | 10 |
| Cc1ccc(C)c(/C=C(/SCc2ccc(Cl)cc2)C(=O)c2ccc(Cl)cc2)c1 | 10 | 10 |
| CN(C)c1ccc(/C=C(/SCc2ccc(Cl)cc2Cl)C(=O)c2ccc(Cl)cc2)cc1 | > 100 | 50 |
| O=C(/C(=C\c1cc(Cl)cc(Cl)c1Cl)Sc1ccccc1Br)c1ccc(Cl)cc1 | 50 | 25 |
| COc1ccc(C(=O)/C(=C\c2ccc(OC)c(O)c2)Sc2ccc(F)cc2)cc1 | 1 | 1 |
| COc1ccccc1/C=C(/SCc1ccc(Cl)c(Cl)c1)C(=O)c1ccc(Cl)cc1 | 10 | 10 |
| Cc1cc(C)cc(/C=C(/SCc2ccc(Cl)cc2)C(=O)c2ccc(Cl)cc2)c1 | 10 | 10 |
| COc1cc(C(=O)/C(=C\c2ccc([N+](=O)[O-])c(O)c2)SCc2ccc(Br)cc2)cc(OC)c1OC | 1 | 1 |
| COc1cc(OC)c(/C=C(/SCc2ccc(Cl)c(Cl)c2)C(=O)c2ccc(Cl)cc2)c(OC)c1 | 10 | 10 |
| Cc1ccc(S/C(=C/c2c[nH]c3ccc(Cl)cc23)C(=O)c2ccc(Cl)cc2)cc1 | 1 | 1 |
| O=C(/C(=C\c1ccc(F)cc1C(F)(F)F)S(=O)(=O)Cc1ccc(Cl)c(Cl)c1)c1ccc(Cl)cc1 | 1 | 1 |
| O=C(/C(=C\c1ccccc1OCc1ccccc1)SCc1ccc(F)cc1)c1ccc(Br)cc1 | 1 | 1 |
| Cc1ccsc1/C=C(/SCc1ccc(Cl)c(Cl)c1)C(=O)c1ccc(Cl)cc1 | 50 | 50 |
| CN(C)c1ccc(/C=C(/SCc2ccc(F)cc2)C(=O)c2ccc(C(=O)O)cc2)cc1 | 10 | 10 |
| CN(C)c1ccc(/C=C(/SCc2ccc(Cl)cc2)C(=O)c2ccc(Cl)cc2)cc1 | 10 | > 100 |
| COc1ccc(/C=C(/SCc2ccc(F)cc2)C(=O)c2ccc(C(=O)O)cc2)cc1O | 1 | 10 |
| COc1cc(C(=O)/C(=C\c2ccc(O)c([N+](=O)[O-])c2)SCc2ccc(Br)cc2)cc(OC)c1OC | 1 | 1 |
| COc1ccc(C(=O)/C(=C\c2c(OC)cc(OC)cc2OC)Sc2ccc(F)cc2)cc1 | 50 | 50 |
| COc1ccccc1/C=C(/SCc1ccc(Cl)cc1)C(=O)c1ccc([N+](=O)[O-])cc1 | 1 | 10 |
| CSc1ccc(/C=C(/SCc2ccc(Br)cc2)C(=O)c2ccc(C(=O)O)cc2)cc1 | 10 | 10 |
| COc1ccc(/C=C(/Sc2ccc(F)cc2)C(=O)c2ccc(OC)cc2)cc1 | 1 | 25 |
| Cc1ccc(CS(=O)(=O)/C(=C/c2c[nH]c3ccccc23)C(=O)c2ccc(Cl)cc2)cc1 | > 100 | 25 |
| O=C(/C(=C\c1ccccc1OCc1ccccc1)S(=O)(=O)Cc1ccc(Cl)cc1)c1ccc(Br)cc1 | 1 | 10 |
| Cc1ccc(S/C(=C/c2c(O)cc(O)cc2O)C(=O)c2ccc(Br)cc2)cc1 | 50 | > 100 |
| COc1cc(OC)c(/C=C(/SCc2ccc(Cl)cc2)C(=O)c2ccc(Br)cc2)c(OC)c1 | 10 | 1 |
| Cc1ccsc1/C=C(/SCc1ccc(F)cc1)C(=O)c1ccc(Cl)cc1 | 50 | 50 |
| COc1ccccc1/C=C(\C(=O)c1ccc(Cl)cc1)S(=O)(=O)Cc1ccc(Cl)cc1 | 25 | 25 |
| COc1cc(OC)c(/C=C(/SCc2ccc(Cl)cc2Cl)C(=O)c2ccc(Cl)cc2)c(OC)c1 | 25 | 1 |

More lines, now with the values ahead:

| GI50 (K562) [µM] | GI50 (DU-145) [µM] | SMILES |
| --- | --- | --- |
| 25 | 25 | O=C(/C(=C\c1c[nH]c2ccccc12)S(=O)(=O)c1ccc(Br)cc1)c1ccc(Br)cc1 |
| 10 | 10 | COc1ccc(/C=C(\C(=O)c2ccc(Cl)cc2)S(=O)(=O)c2ccc(Br)cc2)cc1O |
| 50 | > 100 | O=C(/C(=C\c1cc([N+](=O)[O-])ccc1F)S(=O)(=O)Cc1ccc(F)cc1)c1ccc(Br)cc1 |
| 1 | 50 | CN(C)c1ccc(/C=C(/SCc2ccc(F)cc2)C(=O)c2ccc(Br)cc2)cc1 |
| 1 | 50 | COc1ccc(/C=C(/SCc2ccc(F)cc2)C(=O)c2ccc(Br)cc2)cc1 |
| 1 | 1 | COc1ccccc1/C=C(\C(=O)c1ccc(Br)cc1)S(=O)(=O)c1ccc(C)cc1 |
| 1 | 2.5 | Cc1ccc(S(=O)(=O)/C(=C/c2ccccc2F)C(=O)c2ccc(Cl)cc2)cc1 |
| > 100 | > 100 | COc1cc(OC)c(/C=C(\C(=O)c2ccc(Br)cc2)S(=O)(=O)c2ccc(C)cc2)c(OC)c1 |
| > 100 | > 100 | Cc1ccc(S(=O)(=O)/C(=C/c2c(O)cc(O)cc2O)C(=O)c2ccc(Br)cc2)cc1 |
| 25 | 10 | O=C(/C(=C\c1ccc(O)c(C(=O)O)c1)SCc1ccc(Br)cc1)c1ccc(Br)cc1 |
| > 50 | 20 | O=C(C(=Cc1ccc(I)cc1)S(=O)(=O)Cc1ccc(I)cc1)c1ccc(Br)cc1 |
| 1 | 10 | Cc1ccc(S/C(=C/c2ccc(Cl)cc2)C(=O)c2ccc(Br)cc2)cc1 |
| > 100 | > 100 | CN(C)c1ccc(/C=C(\C(=O)c2ccc(C(=O)O)cc2)S(=O)(=O)Cc2ccc(Cl)cc2)cc1 |
| > 100 | > 100 | Cc1ccc(S(=O)(=O)/C(=C/c2ccc(F)cc2F)C(=O)c2ccc(Br)cc2)cc1 |
| 50 | > 100 | Cc1ccc(S(=O)(=O)/C(=C/c2c(F)c(F)c(F)c(F)c2F)C(=O)c2ccc(Cl)cc2)cc1 |
| 10 | 10 | O=C(/C(=C\c1ccc(Br)c([N+](=O)[O-])c1)S(=O)(=O)c1ccc(Br)cc1)c1ccc(Br)cc1 |
| > 50 | 50 | O=C(C(=Cc1ccc(I)cc1)S(=O)(=O)Cc1ccc(I)cc1)c1ccc(I)cc1 |
| > 100 | 50 | Cc1ccc(S(=O)(=O)/C(=C/c2ccc(N(C)C)cc2)C(=O)c2ccc(Br)cc2)cc1 |
| 50 | 50 | CN(C)c1ccc(/C=C(\C(=O)c2ccc(Br)cc2)S(=O)(=O)Cc2ccc(F)cc2)cc1 |
| 1 | 1 | CSc1ccc(/C=C(\C(=O)c2ccc(Br)cc2)S(=O)(=O)c2ccc(C)cc2)cc1 |
| 1 | 10 | CN1CCN(c2ccc(/C=C(/SCc3ccc(Br)cc3)C(=O)c3ccc(C(=O)O)cc3)cc2[N+](=O)[O-])CC1 |
| 25 | 25 | COc1cc(OC)c(/C=C(\C(=O)c2ccc(Br)cc2)S(=O)(=O)Cc2ccc(Cl)cc2)c(OC)c1 |

| GI50 (K562) [µM] | GI50 (DU-145) [µM] | SMILES |
| --- | --- | --- |
| 1 | 1 | O=C(/C(=C\c1ccccc1OCc1ccccc1)S(=O)(=O)c1ccc(F)cc1)c1ccc(Cl)cc1 |
| 10 | 25 | O=C(/C(=C\c1ccc(F)c([N+](=O)[O-])c1)S(=O)(=O)c1ccc(Br)cc1)c1ccc(Br)cc1 |
| > 100 | > 100 | O=C(O)c1ccc(C(=O)/C(=C\c2ccc(Br)cc2)SCc2ccc(F)cc2)cc1 |
| 50 | 50 | O=C(/C(=C\c1c(O)cc(O)cc1O)S(=O)(=O)c1ccccc1Br)c1ccc(Br)cc1 |
| 1 | 1 | CCOc1ccc(/C=C(\C(=O)c2ccc(Br)cc2)S(=O)(=O)c2ccc(Br)cc2)cc1OC |
| 25 | 50 | Cc1ccc(S(=O)(=O)/C(=C/c2ccc(C)s2)C(=O)c2ccc(Cl)cc2)cc1 |
| 10 | 10 | Cc1ccc(S(=O)(=O)/C(=C/c2c[nH]c3ccc(Cl)cc23)C(=O)c2ccc(Br)cc2)cc1 |
| 25 | 25 | Cc1ccc(CS(=O)(=O)/C(=C/c2ccccc2Br)C(=O)c2ccc(Cl)cc2)cc1 |
| 10 | 10 | Cc1ccc(C)c(/C=C(/Sc2ccc(Br)cc2)C(=O)c2ccc(Cl)cc2)c1 |
| 50 | 50 | O=C(/C(=C\c1ccc(Oc2ccccc2)cc1)Sc1ccc(Br)cc1)c1ccc(Br)cc1 |
| 1 | 10 | O=C(/C(=C\c1ccc(O)c([N+](=O)[O-])c1)SCc1ccc(Br)cc1)c1ccc(Cl)cc1Cl |
| 1 | 25 | O=C(/C(=C\c1ccc(Br)cc1)SCc1ccc(F)cc1)c1ccc(Br)cc1 |
| 1 | 1 | O=C(/C(=C\c1cc(I)c(O)c(I)c1)SCc1ccc(Br)cc1)c1ccc(Br)cc1 |
| 1 | 10 | Cc1ccc(CS/C(=C/c2ccc(C(=O)O)cc2)C(=O)c2ccc(Cl)c([N+](=O)[O-])c2)cc1 |
| 25 | 25 | O=C(/C(=C\c1ccc(O)c([N+](=O)[O-])c1)S(=O)(=O)c1ccc(I)cc1)c1ccc(Br)cc1 |
| 10 | 10 | O=C(/C(=C\c1ccc(O)cc1)S(=O)(=O)Cc1ccc(Cl)c(Cl)c1)c1ccc(Cl)cc1 |
| 10 | 25 | O=C(/C(=C\c1ccc(Br)cc1)S(=O)(=O)Cc1ccc(F)cc1)c1ccc(Br)cc1 |
| 25 | 50 | CCOc1ccc(/C=C(\C(=O)c2ccc(Cl)cc2)S(=O)(=O)Cc2ccc(F)cc2)cc1OC |
| 1 | 1 | O=C(/C(=C\c1c[nH]c2ccc(Cl)cc12)SCc1ccc(F)cc1)c1ccc(Br)cc1 |
| 1 | 50 | CCOc1ccc(/C=C(/Sc2ccc(C)cc2)C(=O)c2ccc(Br)cc2)cc1OC |
| 1 | 10 | O=C(O)c1ccc(C(=O)/C(=C\c2ccc([N+](=O)[O-])c(O)c2)SCc2ccc(Br)cc2)cc1 |
